Usually pA2 stands for a measure of antagonist potency on a negative log scale. What is called IC50 is the concentration at which inhibition is half-maximal. High values mean lower potency, low ones higher potency. The term Kb denotes the affinity of an antagonist, worked out from how it opposes an agonist. By Ki is commonly meant a dissociation constant, usually derived from enzyme kinetics or from competition with a known ligand. A high value points to a looser hold on the target.

Here are results for 23 compounds from ChEMBL document CHEMBL1130156, “Evolution of the Dmt-Tic pharmacophore: N-terminal methylated derivatives with extraordinary delta opioid antagonist activity” (J Med Chem, 1997).

Active and inactive are the calls of the source. No cut-off for these calls is given here. Where a SMILES comes first, the peptide text is derived from it. [ ]: non-standard residue; d: D form. ξ: configuration not given here. Dmt = Cc1cc(O)cc(C)c1C[C@H](N)C(=O)O; NMeY = CN[CH](Cc1ccc(O)cc1)C(=O)O; Tic = O=C(O)[CH]1Cc2ccccc2CN1; ξTic = O=C(O)C1Cc2ccccc2CN1 Bounds are passed on as bounds.

Assay [1] has as its target Mu-type opioid receptor (Cavia porcellus) (UniProt P97266). The assay is described as follows: Antagonist activity against Opioid receptor mu 1 in guinea pig ileum assay; '-' indicates inactive. The class given is functional, tissue-based. Put shortly:
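Electrically stimulated mouse vas deferens or guinea pig ileum strips in Krebs' solution; agonist concentration–response curves run without and with rising antagonist concentrations; pA2 by Schild (Arunlakshana–Schild) analysis.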

In assay [2] the target is Opioid receptors; mu & delta (Rattus norvegicus) (UniProt P33533+P33535). The assay is described as follows: Ratio of the affinity for delta and mu opioid receptors (Ki mu/Ki delta) shows delta opioid receptor selectivity. The class given is protein assay.
For assay [3], the target named is T1, Mu-type opioid receptor (Cavia porcellus, UniProt P97266). The assay is described as follows: Inhibitory activity against Opioid receptor mu 1 in an in vitro guinea pig ileum assay. The assay is classed as tissue-based.
Assay [4] deals with Delta-type opioid receptor (Mus musculus, UniProt P32300). Description: Antagonist activity against Opioid receptor delta 1 in mouse vas deferens assay.
In assay [5] the target is Mu-type opioid receptor (Rattus norvegicus, UniProt P33535). The assay is described as follows: Binding affinity for Opioid receptor mu 1 by displacement of [3H]- DAGO. Put shortly:
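Rat brain (Sprague–Dawley, minus cerebellum) synaptosomal membranes, preincubated to strip endogenous opioids. Equilibrium displacement of [3H]DPDPE (δ) or [3H]DAGO (μ); nonspecific binding defined with 2 μM unlabeled ligand. Peptides spanned 3–4 log units. Duplicates, ≥3 membrane preparations; Ki by Cheng–Prusoff; mean ± SEM, n = independent preparations.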

The target in assay [6] is T2, Delta-type opioid receptor (Rattus norvegicus, UniProt P33533). Description: Binding affinity for Opioid receptor delta 1 by displacement of [3H]- DPDPE. An outline of the steps: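 Rat brain (Sprague–Dawley, minus cerebellum) synaptosomal membranes, preincubated to strip endogenous opioids. Equilibrium displacement of [3H]DPDPE (δ) or [3H]DAGO (μ); nonspecific binding defined with 2 μM unlabeled ligand. Peptides spanned 3–4 log units.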
(Loss of bound radioactivity is the signal in a displacement assay; it reports binding, not function.)

The test system of assay [7] is Delta-type opioid receptor. The assay is described as follows: GPI/MVD ratio is based on Ke (antilog of pA2 value of antagonistic activity of compound for delta opioid receptor) and IC50 values. The class given is functional.
The target of assay [8] is Delta-type opioid receptor (Mus musculus) (UniProt P32300). The note with it: Vas deferens.
Assay [9] concerns the target T2, Delta-type opioid receptor. Description: Agonist activity for Opioid receptor delta 1. The class given is functional.
Assay [10] addresses T1, Mu-type opioid receptor. The assay is described as follows: Inhibitory activity against Opioid receptor mu 1 in an in vitro guinea pig ileum assay; '-' indicates inactive. The assay is classed as tissue-based.
Assay [11] addresses Mu-type opioid receptor (Cavia porcellus) (UniProt P97266). The note with it: Ileum.
The target in assay [12] is T1, Mu-type opioid receptor. The assay is described as follows: Antagonist activity against Opioid receptor mu 1 iin a guinea pig ileum assay.
The target in assay [13] is Delta-type opioid receptor (Mus musculus) (UniProt P32300). The note with it: Vas deferens. The source holds these as a separate data set.

T2 sequence (P33533 whole entry): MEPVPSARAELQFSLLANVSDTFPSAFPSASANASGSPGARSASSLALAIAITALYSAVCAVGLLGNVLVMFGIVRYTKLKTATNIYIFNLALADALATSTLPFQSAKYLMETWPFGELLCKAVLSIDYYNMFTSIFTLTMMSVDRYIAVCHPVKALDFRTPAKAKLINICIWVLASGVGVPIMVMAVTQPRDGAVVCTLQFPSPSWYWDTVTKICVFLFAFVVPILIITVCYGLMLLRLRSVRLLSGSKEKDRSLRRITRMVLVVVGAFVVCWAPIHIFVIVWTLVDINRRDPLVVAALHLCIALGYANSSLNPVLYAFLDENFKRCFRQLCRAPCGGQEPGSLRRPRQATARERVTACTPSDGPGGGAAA
Opioid receptors; mu & delta (Rattus norvegicus), sequence (P33533 whole entry, looked up): as the sequence (P33533 whole entry) above
Opioid receptors; mu & delta (Rattus norvegicus), sequence (P33535 whole entry, looked up): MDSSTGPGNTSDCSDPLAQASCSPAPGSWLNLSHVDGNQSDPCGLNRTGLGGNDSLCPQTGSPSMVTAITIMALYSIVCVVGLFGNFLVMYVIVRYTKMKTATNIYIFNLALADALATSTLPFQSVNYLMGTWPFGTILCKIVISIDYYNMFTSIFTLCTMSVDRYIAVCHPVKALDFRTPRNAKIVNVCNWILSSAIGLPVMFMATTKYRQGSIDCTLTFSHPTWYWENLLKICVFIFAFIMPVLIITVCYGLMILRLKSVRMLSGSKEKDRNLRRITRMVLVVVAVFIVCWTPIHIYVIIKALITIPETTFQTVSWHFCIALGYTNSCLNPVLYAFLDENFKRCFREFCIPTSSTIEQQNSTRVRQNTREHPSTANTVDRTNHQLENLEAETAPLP
Mu-type opioid receptor (Rattus norvegicus, UniProt P33535), sequence (P33535 whole entry): as the sequence (P33535 whole entry, looked up) above
Delta-type opioid receptor (Mus musculus, UniProt P32300), sequence (P32300 whole entry): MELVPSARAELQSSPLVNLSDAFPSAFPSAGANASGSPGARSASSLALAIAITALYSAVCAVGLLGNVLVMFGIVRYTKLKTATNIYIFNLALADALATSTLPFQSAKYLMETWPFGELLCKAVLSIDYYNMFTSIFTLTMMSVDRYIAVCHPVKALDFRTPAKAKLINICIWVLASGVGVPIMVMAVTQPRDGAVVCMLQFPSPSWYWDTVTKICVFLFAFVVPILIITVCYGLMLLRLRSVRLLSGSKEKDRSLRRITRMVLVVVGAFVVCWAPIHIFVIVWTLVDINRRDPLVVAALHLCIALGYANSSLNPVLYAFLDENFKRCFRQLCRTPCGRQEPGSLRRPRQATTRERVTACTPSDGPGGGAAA
Delta-type opioid receptor (Mus musculus), sequence (P32300 whole entry): as above
T1 sequence (P97266 whole entry): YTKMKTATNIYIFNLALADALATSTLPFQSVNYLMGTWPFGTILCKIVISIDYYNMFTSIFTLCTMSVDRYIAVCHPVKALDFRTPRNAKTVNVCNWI
Mu-type opioid receptor (Cavia porcellus), sequence (P97266 whole entry): as above

Regarding `Cc1cc(O)cc(C)c1C[C@H](C(=O)N1Cc2ccccc2CC1C(=O)O)N(C)C` (some centres undefined), the pA2 entry in assay [1] is “inactive”. Further, the results for the Ratio in [2] and in [7] were 2280 and more than 4200, respectively. For the same compound, the IC50 at Mu-type opioid receptor [3] is more than 10000 nM. In assay [4], this compound gave a Kb of 2.51 nM. Besides, the Ki on Mu-type opioid receptor [5] was 13100 nM; in assay [6], 5.74 nM.

Regarding `Cc1cc(O)cc(C)c1C[C@@H](N)C(=O)N1Cc2ccccc2C[C@H]1C(=O)N[C@@H](C)C(=O)O`, the pA2 in [8] turned out to be 6.9. In addition, in [1], the pA2 entry was “inactive”. For the same compound, the Ratio is 197 in assay [2] and more than 88 in assay [7]. The IC50 against Mu-type opioid receptor [3] was more than 10000 nM. Moreover, the figures for the Ki (at Mu-type opioid receptor [5]; in assay [6]) were 2560 nM and 13 nM, respectively.

For the compound `N[C@@H](Cc1ccc(O)cc1)C(=O)N1Cc2ccccc2C[C@H]1C(=O)O` (H-Tyr-[Tic]-OH), the Ratio in assay [2] was 148. The Ki at Mu-type opioid receptor [5] was 28400 nM; in assay [6] it was 192 nM.

Regarding `CC(C)[C@H](NC(=O)[C@H](CC(=O)O)NC(=O)[C@H](Cc1ccccc1)NC(=O)[C@@H](C)NC(=O)[C@@H](N)Cc1ccc(O)cc1)C(=O)N[C@H](C(=O)NCC(N)=O)C(C)C` [DELTORPHIN C], the IC50 in assay [9] is 0.54 nM.

As for `Oc1ccc2c3c1O[C@H]1c4[nH]c5ccccc5c4C[C@@]4(O)[C@@H](C2)N(CC2CC2)CC[C@]314` [NALTRINDOLE], the pA2 in assay [8] is 9.2; in assay [11], 7.3. Also, the IC50 entry against Mu-type opioid receptor [10] is on record as “Not Active”. Further, the Ratio in assay [7] is 76.

Regarding `CN[C@H](Cc1c(C)cc(O)cc1C)C(=O)N1Cc2ccccc2CC1C(=O)O` (some centres undefined), the pA2 entry in [1] is “inactive”. Also, the Ratio in [2] is 628; in assay [7], more than 71. Besides, at Mu-type opioid receptor [3], the IC50 is more than 10000 nM. The compound also gave a Kb in assay [4] of 158 nM. In addition, the figures for the Ki (at Mu-type opioid receptor [5]; in [6]) were 2000 nM and 3.19 nM, respectively.

Regarding `Cc1cc(O)cc(C)c1C[C@H](N)C(=O)N1Cc2ccccc2C[C@H]1C(=O)O`, the pA2 in [8] worked out at 8.2. The pA2 entry in [1] was “inactive”. Further, the IC50 against Mu-type opioid receptor [3] is more than 10000 nM.

For the compound `Cc1cc(O)cc(C)c1C[C@@H](C(=O)N1Cc2ccccc2C[C@H]1C(=O)N[C@@H](C)C(=O)O)N(C)C`, at Mu-type opioid receptor [10], the 50% inhibitory concentration (IC50) result is listed as “Not Active”. In addition, the Ratio in [2] was 20000; in [7] it was 7180. Besides, the Kb in [4] was 0.251 nM; on Mu-type opioid receptor [12], 1580 nM. Moreover, the Ki on Mu-type opioid receptor [5] was 1520 nM; in [6], 0.0755 nM.

For `CN[C@H](Cc1c(C)cc(O)cc1C)C(=O)N1Cc2ccccc2C[C@H]1C(=O)N[C@@H](C)C(=O)O`, the Ratio in assay [2] came out at 181. The values for the Ki (at Mu-type opioid receptor [5]; in assay [6]) were 19200 nM and 106 nM, respectively.

`CN(C)[C@@H](Cc1ccc(O)cc1)C(=O)N1Cc2ccccc2CC1C(=O)O` (some centres undefined): in [2], the Ratio was 265. The inhibition constant Ki on Mu-type opioid receptor [5] is 11500 nM; in [6], 43.5 nM.

On to `CN[C@@H](Cc1c(C)cc(O)cc1C)C(=O)N1Cc2ccccc2CC1C(N)=O` (some centres undefined), for which the Ratio in assay [2] was 2490; in assay [7], more than 4550. The IC50 at Mu-type opioid receptor [3] is more than 10000 nM. This compound also showed a Kb in assay [4] of 2.51 nM. Moreover, the Ki amounted to 955 nM at Mu-type opioid receptor [5] and 0.383 nM in assay [6].

Regarding `Cc1cc(O)cc(C)c1CC(N)C(=O)N1Cc2ccccc2C[C@H]1C(=O)O` (single isomer, unassigned), the pA2 result in assay [1] and in assay [13] was “inactive” each time. For the same compound, the IC50 result against Mu-type opioid receptor [10] is on record as “Not Active”. On Mu-type opioid receptor [5], this compound displayed a Ki of 11000 nM.

`Cc1cc(O)cc(C)c1C[C@@H](C(=O)N1Cc2ccccc2CC1C(N)=O)N(C)C` (some centres undefined): at Mu-type opioid receptor [10], the IC50 entry is given as “Not Active”. Also, the results for the Ratio in assay [2] and in assay [7] were 1660 and 4500, respectively. Besides, the Kb in assay [4] was 0.126 nM; on Mu-type opioid receptor [12] it was 501 nM. The inhibition constant (Ki) stood at 511 nM on Mu-type opioid receptor [5] and 0.309 nM in assay [6].

Regarding `Cc1cc(O)cc(C)c1C[C@H](N)C(=O)N1Cc2ccccc2CC1C(N)=O` (some centres undefined) (H-[Dmt]-[ξTic]-NH2), the Ki in assay [6] was found to be 1.22 nM.

With `Cc1cc(O)cc(C)c1C[C@H](C(=O)N1Cc2ccccc2C[C@H]1C(=O)N[C@@H](C)C(=O)O)N(C)C`, the Ratio in assay [2] came out at 176. The Ki at Mu-type opioid receptor [5] is 19000 nM; in assay [6], 108 nM.

`Cc1cc(O)cc(C)c1C[C@H](N)C(=O)N1Cc2ccccc2C[C@H]1C(=O)NC(C)C(=O)O` (some centres undefined): the pA2 in assay [8] was 8.4. For the same compound, in assay [1], the pA2 entry was “inactive”. Further, the Ratio was 20400 in assay [2] and more than 2500 in assay [7].

On to `Cc1cc(O)cc(C)c1CC(C)C(=O)N1Cc2ccccc2CC1C(=O)O` (centres undefined), for which, in assay [2], the Ratio was found to be 55. Besides, the Ki at Mu-type opioid receptor [5] was determined as 71400 nM; in [6], 1300 nM.

Take `CN[C@@H](Cc1c(C)cc(O)cc1C)C(=O)N1Cc2ccccc2C[C@H]1C(=O)N[C@@H](C)C(=O)O`: the pA2 result in assay [1] was “inactive”. Also, the Ratio in assay [2] was 43000; in [7] it was more than 7100. This compound gave an IC50 against Mu-type opioid receptor [3] of more than 10000 nM. Besides, the Kb in [4] was 1.58 nM. Besides, the Ki at Mu-type opioid receptor [5] turned out to be 5850 nM; in [6], 0.136 nM.

Take `Cc1cc(O)cc(C)c1C[C@@H](C(=O)N1Cc2ccccc2CC1C(=O)O)N(C)C` (some centres undefined): on Mu-type opioid receptor [10], the IC50 result was “Not Active”. The Ratio amounted to 20600 in [2] and 5640 in assay [7]. Further, the Kb in [4] was 0.398 nM; at Mu-type opioid receptor [12], 1580 nM. Also, the values for the Ki (on Mu-type opioid receptor [5]; in assay [6]) were 2440 nM and 0.118 nM, respectively.

For `CN[C@H](Cc1c(C)cc(O)cc1C)C(=O)N1Cc2ccccc2CC1C(N)=O` (some centres undefined), the pA2 entry in assay [1] and in [13] was “inactive” throughout. The IC50 entry against Mu-type opioid receptor [10] is given as “Not Active”. In addition, the Ratio in [2] was found to be 119. Further, the Ki on Mu-type opioid receptor [5] was 1330 nM; in assay [6] it was 11.2 nM.

In the case of `Cc1cc(O)cc(C)c1C[C@H](N)C(=O)N1Cc2ccccc2C[C@H]1C(=O)N[C@@H](C)C(=O)O`, at Mu-type opioid receptor [3], the IC50 is more than 10000 nM.

Regarding `CNC(Cc1ccc(O)cc1)C(=O)N1Cc2ccccc2CC1C(=O)O` (centres undefined) (H-[NMeY]-[Tic]-OH; configuration not given here), in assay [2], the Ratio stood at 166. The Ki on Mu-type opioid receptor [5] stood at 12400 nM; in assay [6], 74.7 nM.

`CN[C@@H](Cc1c(C)cc(O)cc1C)C(=O)N1Cc2ccccc2CC1C(=O)O` (some centres undefined): in [1], the pA2 entry is “inactive”. For the same compound, the Ratio was 1870 in [2] and more than 3570 in [7]. Moreover, the IC50 against Mu-type opioid receptor [3] was more than 10000 nM. For the same compound, in assay [4], the Kb is 3.16 nM. In addition, the figures for the Ki (at Mu-type opioid receptor [5]; in assay [6]) were 379 nM and 0.203 nM, respectively.
